The text below walks through data of ChEMBL document CHEMBL4808161, “Structure-Activity Relationship Study of Amidobenzimidazole Analogues Leading to Potent and Systemically Administrable Stimulator of Interferon Gene (STING) Agonists” (J Med Chem, 2021).

Some results are limits rather than exact numbers.

Data set [1] is described as follows: Solubility of the compound. Type of data set: physicochemical.
The target in data set [2] is Voltage-gated inwardly rectifying potassium channel KCNH2 (Homo sapiens, UniProt Q12809). Briefly: Inhibition of human ERG.
Data set [3] addresses T1, Stimulator of interferon genes protein (Homo sapiens, UniProt Q86WV6). As to the kind of experiment: Activation of human STING expressed in THP1-Dual cells incubated for 24 hrs by secreted luciferase reporter gene assay. (A reporter such as luciferase makes a cellular process visible.)
Data set [4] addresses T2, Stimulator of interferon genes protein (Mus musculus, UniProt Q3TBT3).
T2 sequence (Q3TBT3 whole entry): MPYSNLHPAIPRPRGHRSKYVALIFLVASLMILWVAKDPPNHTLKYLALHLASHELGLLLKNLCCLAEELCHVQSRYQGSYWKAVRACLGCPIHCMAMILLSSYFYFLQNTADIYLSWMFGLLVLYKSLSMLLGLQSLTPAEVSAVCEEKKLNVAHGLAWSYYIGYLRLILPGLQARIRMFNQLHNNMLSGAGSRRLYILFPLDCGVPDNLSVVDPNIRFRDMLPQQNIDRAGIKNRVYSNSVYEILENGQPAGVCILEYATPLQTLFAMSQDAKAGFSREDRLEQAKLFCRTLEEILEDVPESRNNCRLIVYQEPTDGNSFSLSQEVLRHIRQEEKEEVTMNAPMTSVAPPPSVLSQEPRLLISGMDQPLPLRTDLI
Briefly: Activation of mouse STING expressed in RAW-Lucia ISG cells incubated for 24 hrs by secreted luciferase reporter gene assay.

The target in data set [5] is T1, Stimulator of interferon genes protein. Briefly: Activation of human STING (139 to 379 residues) expressed in THP1-Blue ISG cells at 10 uM incubated for 24 hrs by quanti-blue SEAP reporter gene assay relative to control. In kind it is cell-based. Conditions: filed as activator. The essentials: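 THP1-Blue-ISG cells (1 × 10⁵/well) treated for 24 h; single-concentration screen at 10 μM. SEAP ISG reporter in 20 μL supernatant read with QUANTI-Blue at 650 nm. Activation given as fold over control, averaging at least two experiments.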

For data set [6], the target named is T3, Stimulator of interferon genes protein (Mus musculus) (UniProt Q3TBT3).
T3 sequence (whole entry): T2 sequence (Q3TBT3 whole entry)
Briefly: Activation of mouse STING expressed in RAW-Lucia ISG cells at 50 uM incubated for 24 hrs by QUANTI-Luc luciferase reporter gene assay relative to control. Conditions: filed as activator.

Data set [7] addresses T3, Stimulator of interferon genes protein (Mus musculus). As to the kind of experiment: Activation of mouse STING expressed in RAW-Lucia ISG cells at 50 uM incubated for 24 hrs by quanti-blue SEAP reporter gene assay relative to control. Conditions: filed as activator. Type of data set: cell-based.
A short description of data set [8]: Observed volume of distribution at steady state in rat at 1 mg/kg, iv. In kind it is ADME, organism-based. Conditions: in vivo, read-out: Vdss.
Data set [9] in a line: Half life in rat at 1 mg/kg, iv. Type of data set: ADME, organism-based. Conditions: in vivo.
Data set [10] can be described thus: Observed AUCinfinity in rat at 1 mg/kg, iv. Type of data set: ADME, organism-based. Further details: time infinity, route intravenous, dose 1 mg/kg. Conditions: in vivo.
Data set [11] is described as follows: Observed clearance in rat at 1 mg/kg, iv. Type of data set: ADME, organism-based. Conditions: in vivo.
Data set [12] can be described thus: Observed MRT infinity in rat at 1 mg/kg, iv. In kind it is ADME, organism-based. Conditions: in vivo.
The nature of data set [13]: AUClast in rat at 1 mg/kg, iv. Conditions: in vivo. In kind it is ADME, organism-based. More on the design: time 0 - last, route intravenous, dose 1 mg/kg.

T1 sequence (Q86WV6 whole entry): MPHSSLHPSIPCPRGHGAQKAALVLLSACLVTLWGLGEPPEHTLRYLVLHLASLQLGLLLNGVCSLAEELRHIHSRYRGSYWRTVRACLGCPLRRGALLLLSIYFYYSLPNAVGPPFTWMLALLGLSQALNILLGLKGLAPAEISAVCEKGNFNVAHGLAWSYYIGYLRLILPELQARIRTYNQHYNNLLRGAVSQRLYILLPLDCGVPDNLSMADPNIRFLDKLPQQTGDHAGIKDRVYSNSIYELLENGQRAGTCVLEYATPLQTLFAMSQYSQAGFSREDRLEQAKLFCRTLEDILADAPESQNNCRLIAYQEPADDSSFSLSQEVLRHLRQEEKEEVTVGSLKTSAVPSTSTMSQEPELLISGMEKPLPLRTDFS
Voltage-gated inwardly rectifying potassium channel KCNH2, sequence (Q12809 whole entry): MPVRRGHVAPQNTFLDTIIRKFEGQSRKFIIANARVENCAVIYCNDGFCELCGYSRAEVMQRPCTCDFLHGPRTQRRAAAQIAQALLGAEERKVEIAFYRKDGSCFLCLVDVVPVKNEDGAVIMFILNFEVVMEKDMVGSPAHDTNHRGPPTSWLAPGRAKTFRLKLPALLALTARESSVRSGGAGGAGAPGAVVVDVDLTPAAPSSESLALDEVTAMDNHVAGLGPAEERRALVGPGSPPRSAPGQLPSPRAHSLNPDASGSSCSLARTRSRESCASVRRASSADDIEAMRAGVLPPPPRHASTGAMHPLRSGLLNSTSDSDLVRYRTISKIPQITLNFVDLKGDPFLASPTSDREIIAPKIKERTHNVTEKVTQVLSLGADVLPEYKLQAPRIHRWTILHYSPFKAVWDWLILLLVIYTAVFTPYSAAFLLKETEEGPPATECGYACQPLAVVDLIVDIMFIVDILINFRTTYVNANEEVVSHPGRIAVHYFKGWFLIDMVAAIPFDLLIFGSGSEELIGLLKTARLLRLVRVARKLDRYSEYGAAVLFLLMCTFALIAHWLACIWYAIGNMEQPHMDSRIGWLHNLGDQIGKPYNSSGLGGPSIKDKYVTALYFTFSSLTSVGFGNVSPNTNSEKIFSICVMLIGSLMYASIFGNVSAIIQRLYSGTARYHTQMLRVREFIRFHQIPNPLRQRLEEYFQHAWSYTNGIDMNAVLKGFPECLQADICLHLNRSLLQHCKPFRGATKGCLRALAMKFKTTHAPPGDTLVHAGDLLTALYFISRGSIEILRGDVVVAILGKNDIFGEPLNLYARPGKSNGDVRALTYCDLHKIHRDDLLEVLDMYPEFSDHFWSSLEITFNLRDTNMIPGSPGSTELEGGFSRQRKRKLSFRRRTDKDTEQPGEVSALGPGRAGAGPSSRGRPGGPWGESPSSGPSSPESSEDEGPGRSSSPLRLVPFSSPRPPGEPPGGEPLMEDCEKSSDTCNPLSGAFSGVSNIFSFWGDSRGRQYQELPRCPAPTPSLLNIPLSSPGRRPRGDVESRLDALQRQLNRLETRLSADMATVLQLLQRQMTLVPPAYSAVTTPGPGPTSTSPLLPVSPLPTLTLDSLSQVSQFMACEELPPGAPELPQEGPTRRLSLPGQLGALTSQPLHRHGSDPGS

As usually defined, the solubility is how much of the substance goes into solution per volume. The low end stands for a poorly soluble substance, the high end for a readily soluble substance. In general, IC50 refers to the concentration at which inhibition is half-maximal. The low end stands for greater potency, the high end for weaker potency. On to `CCn1nc(C)cc1C(=O)/N=c1\[nH]c2cc(-c3ncn[nH]3)cc(OC)c2n1C/C=C/Cn1/c(=N/C(=O)c2cc(C)nn2CC)[nH]c2cc(C(N)=O)cc(OCCCN3CCOCC3)c21.Cl.Cl.Cl`, for which the solubility in data set [1] is 71.3 mg/mL. In [2], the IC50 is > 40 µM.
In general, EC50 refers to the concentration at which the effect is half-maximal. Low values mean greater potency, high ones weaker potency. As for `CCn1nc(C)cc1C(=O)/N=c1\[nH]c2cc(C(N)=O)cc(OC)c2n1C/C=C/Cn1/c(=N/C(=O)c2cc(C)nn2CC)[nH]c2cc(-c3ncc[nH]3)cc(OCCCN3CCOCC3)c21`, the EC50 in [3] was 0.79 µM; in data set [4] it was > 50 µM. Moreover, the fold change (FC) in data set [5] came to 17.3; in [6], 1.18.
For `CCn1nc(C)cc1C(=O)/N=c1\[nH]c2cc(-c3ncn[nH]3)cc(OC)c2n1CCCCn1/c(=N/C(=O)c2cc(C)nn2CC)[nH]c2cc(C(N)=O)cc(OCCCN3CCOCC3)c21`, the fold change (FC) in data set [7] worked out at 1.2; in [5] it was 1.28.
As to `CCn1nc(C)cc1C(=O)/N=c1\[nH]c2cc(C(N)=O)cc(OC)c2n1C/C=C/Cn1/c(=N/C(=O)c2cc(C)nn2CC)[nH]c2cc(-c3ncn[nH]3)cc(OCCCN3CCOCC3)c21`, the EC50 in data set [3] is 0.33 µM; in data set [4] it was > 50 µM. The results for the fold change (FC) in data set [5] and in data set [6] were 17 and 2.17, respectively.
As for `CCn1nc(C)cc1C(=O)/N=c1\[nH]c2cc(-c3ncn[nH]3)cc(OC)c2n1C/C=C/Cn1/c(=N/C(=O)c2cc(C)nn2CC)[nH]c2cc(-c3ncn[nH]3)cc(OCCCN3CCOCC3)c21`, the figures for the fold change (FC) in [5] and in data set [6] were 4.9 and 1.18, respectively.
Take `CCn1nc(C)cc1C(=O)/N=c1\[nH]c2cc(C3=NCCO3)cc(OC)c2n1C/C=C/Cn1/c(=N/C(=O)c2cc(C)nn2CC)[nH]c2cc(C(N)=O)cc(OCCCN3CCOCC3)c21`: the EC50 in [3] is 1.54 µM; in data set [4], > 50 µM. Besides, the fold change (FC) in data set [5] is 18.3; in data set [6], 0.99.
Take `CCn1nc(C)cc1C(=O)/N=c1\[nH]c2cc(-c3cn(CCOCCOC)nn3)cc(OC)c2n1C/C=C/Cn1/c(=N/C(=O)c2cc(C)nn2CC)[nH]c2cc(C(N)=O)cc(OCCCN3CCOCC3)c21`: the fold change (FC) in data set [5] was found to be 17.2; in data set [6], 1.16.
As to `CCn1nc(C)cc1C(=O)/N=c1\[nH]c2cc(-c3ncc[nH]3)cc(OC)c2n1C/C=C/Cn1/c(=N/C(=O)c2cc(C)nn2CC)[nH]c2cc(C(N)=O)cc(OCCCN3CCOCC3)c21`, the figures for the EC50 in data set [3] and in [4] were 3.28 µM and > 50 µM, respectively. Further, the fold change (FC) turned out to be 17.5 in data set [5] and 1.42 in data set [6].
As for `CCn1nc(C)cc1C(=O)/N=c1\[nH]c2cc(C(N)=O)cc(OC)c2n1C/C=C/Cn1c(C(=O)CCC(=O)OC)nc2cc(C(N)=O)cc(OCCCN3CCOCC3)c21`, the fold change (FC) in data set [7] is 0.9; in data set [5] it was 0.83.
`CCn1nc(C)cc1C(=O)/N=c1\[nH]c2cc(-c3ncn[nH]3)cc(OC)c2n1C/C=C/Cn1/c(=N/C(=O)c2cc(C)nn2CC)[nH]c2cc(C(N)=O)cc(OCCCO)c21`: the EC50 in data set [3] was 2.66 µM; in data set [4], > 50 µM. The fold change (FC) in data set [5] is 16.7; in [6], 0.96.
`COc1cc(C(N)=O)cc2nc(C(=O)CCC(=O)O)n(C/C=C/Cn3c(C(=O)CCC(=O)O)nc4cc(C(N)=O)cc(OCCCN5CCOCC5)c43)c12`: the fold change (FC) in [7] was 1.4; in data set [5], 9.
Consider `CCn1nc(C)cc1C(=O)/N=c1\[nH]c2cc(C#N)cc(OC)c2n1C/C=C/Cn1/c(=N/C(=O)c2cc(C)nn2CC)[nH]c2cc(C#N)cc(OCCCN3CCOCC3)c21`, for which the EC50 in [3] and in data set [4] was > 50 µM throughout. For the same compound, the fold change (FC) in [7] worked out at 1.16; in [5], 7.9.
With `CCn1nc(C)cc1C(=O)/N=c1\[nH]c2cc(C(N)=O)cc(OC)c2n1C/C=C/Cn1/c(=N/C(=O)c2cc(C)nn2CC)[nH]c2cc(C#N)cc(OCCCN3CCOCC3)c21`, the figures for the concentration for a half-maximal effect (EC50) in data set [3] and in [4] were 1.02 µM and > 50 µM, respectively. In addition, the figures for the fold change (FC) in [5] and in [6] were 13.4 and 1.07, respectively.
`CCn1nc(C)cc1C(=O)/N=c1\[nH]c2cc(-c3nc(C)n[nH]3)cc(OC)c2n1C/C=C/Cn1/c(=N/C(=O)c2cc(C)nn2CC)[nH]c2cc(C(N)=O)cc(OCCCN3CCOCC3)c21`: the values for the EC50 in data set [3] and in data set [4] were 2.55 µM and > 50 µM, respectively. The fold change (FC) in data set [5] stood at 18.8; in data set [6], 0.92.
For the compound `CCn1nc(C)cc1C(=O)/N=c1\[nH]c2cc(-c3ncn[nH]3)cc(OC)c2n1[C@H]1CC[C@@H](n2/c(=N/C(=O)c3cc(C)nn3CC)[nH]c3cc(C(N)=O)cc(OCCCN4CCOCC4)c32)CC1`, the fold change (FC) in [7] is 0.59; in data set [5], 1.14.
The corresponding values for `CCn1nc(C)cc1C(=O)/N=c1\[nH]c2cc(-c3ncn[nH]3)cc(OC)c2n1C/C=C/Cn1/c(=N/C(=O)c2cc(C)nn2CC)[nH]c2cc(C(N)=O)c3c(c21)OCCO3` are 1.1 and 1.58.
The corresponding values for `CCn1nc(C)cc1C(=O)/N=c1\[nH]c2cc(C(N)=O)cc(OC)c2n1C/C=C/Cn1c(C(=O)CCC(=O)O)nc2cc(C(N)=O)cc(OCCCN3CCOCC3)c21` are 0.93 and 0.86.
Turning to `CCn1nc(C)cc1C(=O)/N=c1\[nH]c2cc(-c3ncn[nH]3)cc(OC)c2n1C/C=C/Cn1/c(=N/C(=O)c2cc(C)nn2CC)[nH]c2cc(C#N)cc(OCCCN3CCOCC3)c21`, the EC50 was 26 µM in [3] and > 50 µM in data set [4]. Moreover, the fold change (FC) in data set [5] was determined as 11.1; in data set [6], 1.34.
`CCn1nc(C)cc1C(=O)/N=c1\[nH]c2cc(-c3ncn[nH]3)cc(OC)c2n1C/C=C/Cn1/c(=N/C(=O)c2cc(C)nn2CC)[nH]c2cc(C(N)=O)c3ccoc3c21`: the fold change (FC) was 1.14 in data set [7] and 17 in [5].
Regarding `CCn1nc(C)cc1C(=O)Nc1nc2cc(C(N)=O)cc(OC)c2n1C/C=C/Cn1c(NC(=O)c2cc(C)nn2CC)nc2cc(C(N)=O)cc(OCCCN3CCOCC3)c21` [listing 1 of 2 here], the IC50 in data set [2] was > 40 µM.
As for `COC(=O)CCC(=O)c1nc2cc(C(N)=O)cc(OC)c2n1C/C=C/Cn1c(C(=O)CCC(=O)OC)nc2cc(C(N)=O)cc(OCCCN3CCOCC3)c21`, the half-maximal effective concentration (EC50) is 29.1 µM in data set [3] and > 50 µM in data set [4]. Also, the values for the fold change (FC) in [5] and in data set [6] were 6.16 and 1.01, respectively.
Take `CCn1nc(C)cc1CCc1nc2cc(C(N)=O)cc(OC)c2n1C/C=C/Cn1c(CCc2cc(C)nn2CC)nc2cc(C(N)=O)cc(OCCCN3CCOCC3)c21`: the figures for the fold change (FC) in data set [5] and in [6] were 0.95 and 0.9, respectively.
As to `CCn1nc(C)cc1C(=O)/N=c1\[nH]c2cc(-c3ncn[nH]3)cc(OC)c2n1[C@H]1CC[C@H](n2/c(=N/C(=O)c3cc(C)nn3CC)[nH]c3cc(C(N)=O)cc(OCCCN4CCOCC4)c32)CC1`, the half-maximal effective concentration (EC50) in [3] and in [4] was > 50 µM throughout. The values for the fold change (FC) in data set [5] and in data set [6] were 3.86 and 0.48, respectively.
Turning to `CCn1nc(C)cc1/C=C/c1nc2cc(C(N)=O)cc(OC)c2n1C/C=C/Cn1c(/C=C/c2cc(C)nn2CC)nc2cc(C(N)=O)cc(OCCCN3CCOCC3)c21`, the fold change (FC) turned out to be 0.98 in data set [5] and 0.96 in data set [6].
The corresponding values for `CCn1nc(C)cc1C(=O)/N=c1\[nH]c2cc(-c3ncc[nH]3)cc(OC)c2n1C/C=C/Cn1/c(=N/C(=O)c2cc(C)nn2CC)[nH]c2cc(-c3ncc[nH]3)cc(OCCCN3CCOCC3)c21` are 1.22 and 1.21.
Usually half-life stands for the time needed for the level to fall by half in the phase considered. Lower therefore signals rapid decline. By AUC(0-inf) is commonly meant the area under the concentration-time curve extrapolated to infinity. By clearance is commonly meant the volume of plasma or blood freed of the substance per unit of time. Lower therefore signals inefficient removal. The MRT inf is the average time that molecules of a dose stay in the body. As a reminder, the AUC(0-t) is the area under the concentration-time curve up to a stated or last time point. A low value points to low exposure. As for `CCn1nc(C)cc1C(=O)Nc1nc2cc(C(N)=O)cc(OC)c2n1C/C=C/Cn1c(NC(=O)c2cc(C)nn2CC)nc2cc(C(N)=O)cc(OCCCN3CCOCC3)c21` [listing 2 of 2 here], the Vd in data set [8] came to 0.965 L/kg. In data set [9], this compound had a half-life of 68.4 min. Moreover, the AUC(0-inf) in [10] was 666 ng·h/mL. Moreover, the clearance in data set [11] was 26 mL/min/kg. The compound also yielded an MRT inf in data set [12] of 38 min. For the same compound, in data set [13], the exposure AUC(0-t) was 657 ng·h/mL.
